We go through three compounds from paper PMC4002122 (Chemical Research in Toxicology, 2014).

Marks after values point to notes of the source that are not given here.

Series [1] is described as follows: Glucuronidation by human hepatic microsomes. Particulars: 60 min, 50 μg of human liver proteins, 0.25 mM substrate, 3 mM UDP-GlcUA. Format: in vitro ADME. The gist of the method: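 Microsomes from individual human livers (10 donors), a pooled liver sample and hepatosomes, or from intestines (13 donors). Substrate dried from ethanol, redissolved in DMSO and sonicated. Incubated 37 °C, 60 min; ethanol stop, centrifuged. Glucuronides measured by reversed-phase HPLC-UV; nmol/mg/min, median and range.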

Series [2] addresses T1, UGT2B4 (Homo sapiens, UniProt P06133).
T1 sequence (P06133 24-528): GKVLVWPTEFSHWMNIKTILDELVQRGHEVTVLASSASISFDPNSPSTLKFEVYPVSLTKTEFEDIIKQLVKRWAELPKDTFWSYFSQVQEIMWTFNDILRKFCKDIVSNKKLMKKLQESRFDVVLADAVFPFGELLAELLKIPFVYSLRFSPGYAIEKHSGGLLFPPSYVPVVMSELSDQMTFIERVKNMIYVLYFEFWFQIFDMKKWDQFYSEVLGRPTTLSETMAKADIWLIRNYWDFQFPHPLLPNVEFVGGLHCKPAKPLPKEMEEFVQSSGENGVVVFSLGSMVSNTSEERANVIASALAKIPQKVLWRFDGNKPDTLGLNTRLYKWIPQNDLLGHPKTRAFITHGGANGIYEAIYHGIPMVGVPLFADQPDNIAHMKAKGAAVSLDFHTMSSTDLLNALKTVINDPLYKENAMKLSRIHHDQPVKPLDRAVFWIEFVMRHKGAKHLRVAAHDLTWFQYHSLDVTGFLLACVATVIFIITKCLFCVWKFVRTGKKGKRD
The experiment in a line: Screening of recombinant UGT2B4 for glucuronidation activity. Particulars: 250 μM substrate, 5 μg protein, 60 min, 37 °C. Format: in vitro ADME. Summed up:
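UGT1A1, 1A3, 1A4 and 1A6–1A10 were His-tagged and expressed in baculovirus-infected Sf9 cells; UGT2B4, 2B7, 2B15 and 2B17 were commercial membranes run per supplier protocol. 5 μg membrane protein with 250 μM substrate, 2 mM UDP-GlcUA, Tris–HCl pH 7.4, MgCl2, saccharolactone, 2% DMSO; 37 °C, 60 min; no-substrate controls. Products measured by HPLC-UV/vis; β-glucuronidase hydrolysis separated O- from carboxyl glucuronides.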

Series [3] concerns tubulin. Particulars: cited from earlier work.
Series [4] addresses T2, UGT1A1 (Homo sapiens, UniProt P22309).
T2 sequence (P22309 26-533): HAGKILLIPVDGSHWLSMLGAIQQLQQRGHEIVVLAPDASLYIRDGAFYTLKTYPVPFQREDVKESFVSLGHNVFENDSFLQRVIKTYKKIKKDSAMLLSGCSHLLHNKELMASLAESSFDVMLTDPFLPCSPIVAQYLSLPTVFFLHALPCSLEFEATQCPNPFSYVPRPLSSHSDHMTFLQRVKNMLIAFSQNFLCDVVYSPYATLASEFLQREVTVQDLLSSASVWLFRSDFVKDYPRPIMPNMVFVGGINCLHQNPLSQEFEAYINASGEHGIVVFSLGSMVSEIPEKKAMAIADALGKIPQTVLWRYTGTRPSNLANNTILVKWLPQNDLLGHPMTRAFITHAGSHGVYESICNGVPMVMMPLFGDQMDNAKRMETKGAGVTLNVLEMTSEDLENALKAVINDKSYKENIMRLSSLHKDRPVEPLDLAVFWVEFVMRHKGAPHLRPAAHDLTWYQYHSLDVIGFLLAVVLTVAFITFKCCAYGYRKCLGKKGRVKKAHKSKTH
The experiment in a line: Steady state kinetics of glucuronidation by recombinant UGT1A1. Format: in vitro ADME.

As for `COc1cc(/C=C/c2cc([N+](=O)[O-])c(O)c([N+](=O)[O-])c2)cc(OC)c1` [DNR-1, (E)-4-(3,5-dimethoxystyryl)-2,6-dinitrophenol], the “metabolism with human liver microsomes” value in series [1] is reported as “not metabolized”. In addition, in series [2], the “glucuronidation activity (glucuronide formed)” value is recorded as “No activity”.

For `COc1ccc(/C=C(/C(=O)O)c2cc(OC)c(OC)c(OC)c2)cc1O` [NI-12a, (E)-3-(3-hydroxy-4-methoxyphenyl)-2-(3,4,5-trimethoxyphenyl)acrylic acid], in series [3], the antitubulin activity entry is “effective antitubilin agent”. For the same compound, the NI-12a-COO-gluc formation entry in series [4] (COO-glucuronide) was “too low to be assessed”. In addition, the NI-12a-O-gluc formation entry in series [4] (O-glucuronide) is “not produced”.

As for `COc1ccc(C=Cc2cc(OC)cc(OC)c2/C=N/O)cc1` [NI-ST-05, (E)-2,4-dimethoxy-6-(4-methoxystyryl)benzaldehyde oxime], in series [4] (NI-ST-05–N–O-gluc formation, estimated based on an incomplete data set), the kinetic model entry is reported as “M–M ^b”. Moreover, the Vmax in series [4] (NI-ST-05–N–O-gluc formation, estimated based on an incomplete data set, assuming M–M kinetics) is given as 0.21 ± 0.02 ^b nmol/mg/min. Further, in series [2], the “glucuronidation activity (glucuronide formed)” value is “inactive”.
